Experimental data collected from several papers.
Lines come from different studies, so protocols differ.
Target: Homeodomain-interacting protein kinase 3 (HIPK3, Homo sapiens, UniProt Q9H422)

With `O=C(O)c1ccc2c(c1)nc(NCCc1cccc(F)c1)c1ncncc12` the remaining activity was 27% (enzyme activity, inhibitor, radiometric; 1 µM).
The remaining signal of `N#CCCc1ccc2c(c1)-c1[nH]c3ccc([N+](=O)[O-])cc3c1CC(=O)N2` is reported as 104% (cell-free assay; 0.5 µM).
`COc1cc2nccc(Oc3ccc(NC(=O)c4c5n(n(-c6ccc(F)cc6)c4=O)CCCC5)cc3)c2cc1OC` has an inhibition of -8% (enzyme activity, inhibitor; 0.1 µM).
For `Cn1c(=O)n(-c2ccc(C(C)(C)C#N)cc2)c2c3cc(-c4cnc5ccccc5c4)ccc3ncc21`, the remaining activity was 102% (enzyme activity, inhibitor; 10 µM).
With `Cc1noc([C@H]2C[C@@H](c3ccc(C(F)(F)F)cc3)CN(C(=O)N3CCS(=O)(=O)C3)C2)n1` the remaining binding was 96% (cell-free assay, competition with immobilised ligand; 1 µM).
`O=C(O)c1ccc2c(c1)nc(Nc1ccc(Cl)cc1)c1ncncc12` has a remaining activity of 7% (enzyme activity, inhibitor, radiometric; 1 µM).
`N#Cc1ccc(Nc2ccc3[nH]c(=O)[nH]c3c2)c(Cl)c1` has a remaining binding of 94% (cell-free assay, competition with immobilised ligand; 1 µM).
`FC(F)(F)Oc1cccc(-c2cnc3ccc(-c4ccncc4)nn23)c1` gave an activity vs control of 35% (enzyme activity, inhibitor, radiometric; 5 µM).
For `CO[C@H]1CC[C@H](CNc2ccc(S(=O)(=O)NC(=O)c3ccc(N4CCN(CC5=C(c6ccc(Cl)cc6)CC(C)(C)CC5)CC4)cc3Oc3cnc4[nH]ccc4c3)cc2[N+](=O)[O-])CC1`, the remaining binding was 100% (cell-free assay, competition with immobilised ligand; 1 µM).
`Nc1ncnc2occ(-c3ccc(NC(=O)Nc4cc(C(F)(F)F)ccc4F)cc3)c12` gave a remaining signal of 0.7% (cell-free assay, inhibitor; 20 µM).
With `O=C(O)c1ccc2c(c1)nc(NCc1ccccc1)c1ccncc12` the remaining activity was 68% (enzyme activity, inhibitor, radiometric; 1 µM).
The inhibition of `COc1cc2ncnc(Nc3ccc(Oc4ccccc4)cc3C)c2cc1OC` is reported as 3% (enzyme activity, inhibitor; 1 µM).
The remaining activity of `O=C(O)c1ccc2c(c1)nc(Nc1ccc3ccccc3c1)c1ncncc12` is reported as 3% (enzyme activity, inhibitor, radiometric; 1 µM).
For `Cc1nc(Cc2cccc(C(F)(F)F)c2)sc1-c1ccc(C(N)=O)nc1`, the remaining binding was 100% (cell-free assay, competition with immobilised ligand; 1 µM).
With `CCOc1cc(-c2nncn2C)ccc1Nc1ncc2cc(C)nc(NCC(C)(C)C)c2n1` the inhibition was under 15% (enzyme activity, inhibitor, FRET; 1 µM).
`CCN(CC)CCNC(=O)c1c(C)[nH]c(/C=C2\C(=O)Nc3ccc(F)cc32)c1C` has an inhibition of 82% (enzyme activity, inhibitor; 10 µM).
`O=C(NC[C@@H]1[C@H]2CN(C(=O)OCc3cc(C(F)(F)F)cc(C(F)(F)F)c3)C[C@@H]12)c1ccc2[nH]nnc2c1` gave a remaining binding of 89% (cell-free assay, competition with immobilised ligand; 1 µM).
`Cc1ccc(Nc2nccc(N(C)c3ccc4c(C)n(C)nc4c3)n2)cc1S(N)(=O)=O` has an inhibition of 20% (enzyme activity, inhibitor; 10 µM).
For `O=C(O)c1ccc2c(c1)nc(Nc1ccccc1)c1ncncc12`, the remaining activity was 13% (enzyme activity, inhibitor, radiometric; 1 µM).
`O=C(NCc1ncc(C(F)(F)F)cc1Cl)c1ccc2c(c1)C1(CCS(=O)(=O)CC1)[C@H](C1CC1)N2S(=O)(=O)c1ccc(F)cc1` has a remaining binding of 82% (cell-free assay, competition with immobilised ligand; 1 µM).
The remaining signal of `C#Cc1cccc(Nc2ncnc3cc(OCCOC)c(OCCOC)cc23)c1` is reported as 102% (cell-free assay; 0.5 µM).
For `O=C(O)c1ccc2c(c1)nc(NCCc1ccccc1)c1ncncc12`, the remaining activity was 16% (enzyme activity, inhibitor, radiometric; 1 µM).
`Cc1ccc(NC(=O)c2ccc(C)c(C(F)(F)F)c2)cc1C#Cc1nn(C2CCC(O)CC2)c2ncnc(N)c12` (stereo not drawn) has a remaining signal of 81% (cell-free assay; 10 µM).
`COc1cccc(CNC(=O)c2nc3scc(COCc4ccc(C(=O)O)cc4)c3c(=O)[nH]2)c1` gave a remaining binding of 73.7% (cell-free assay, competition with immobilised ligand; 1 µM).
For `COc1cc(-c2cc(-c3ccc(N4CCNCC4)cc3)cnc2C)cc(OC)c1OC`, the inhibition was 1% (enzyme activity, inhibitor; 0.1 µM).
With `O=C(Nc1cnn(-c2csc(C(=O)NC3COC3)c2)c1)Nc1c(F)cccc1Cl` the remaining activity was 98.8% (enzyme activity, inhibitor; 5 µM).
With `O=C(O)c1ccc2c(c1)nc(Nc1ccccc1Cl)c1ncncc12` the remaining activity was 17% (enzyme activity, inhibitor, radiometric; 1 µM).
`O=C1NC(=O)c2cc(Nc3ccc(F)cc3)c(Nc3ccc(F)cc3)cc21` has a remaining signal of 95.3% (cell-free assay; 0.5 µM).
`CN([C@@H]1CCc2c(CC(=O)O)c3ccccc3n2C1)S(=O)(=O)c1ccc(F)cc1` has a remaining binding of 71% (cell-free assay, competition with immobilised ligand; 1 µM).
With `N#Cc1cccc(Nc2nc3cc(C(=O)O)ccc3c3cncnc23)c1` the remaining activity was 8% (enzyme activity, inhibitor, radiometric; 1 µM).
